# Source: PMC3575752 (Journal of nuclear medicine : official publication, Society …, 2009)
# Experiments:
# [1] = tested on: PC-3 PSMA− tumor xenografts; assay: Ex vivo biodistribution in mice bearing PC-3; parameters: species or system male NCr nude mice
# Method in brief: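 Male NCr nude mice with subcutaneous right-shoulder PC-3 xenografts (cells in serum-free medium; tumours 5–10 mm, 1–2 wk). 18F tracer, 3,700–7,400 kBq, by tail vein under isoflurane. Euthanised after 2 h imaging. Cardiac blood, major organs (including kidney) and tumour weighed and γ-counted. %ID/g from known-activity standards. n = 3; one-tailed t test, unequal variance.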
# [2] = tested on: LNCaP PSMA+ tumor xenografts; assay: microPET/CT imaging of LNCaP; type: in vivo, male NCr nude mice; settings: 1 mg nonradioactive (2) 1 h before tracer, 120 min after injection
# Method in brief: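 LNCaP-xenograft male nude mice (tumours 5–10 mm) under isoflurane were pretreated with 1 mg unlabelled analogue in 200 μL Tris buffer. One hour later they received tail-vein 18F tracer (3,700–7,400 kBq). MicroPET/CT, 10-min acquisitions at 0, 1 and 2 h, list mode, 2D OSEM reconstruction.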
# [3] = tested on: PC-3 PSMA− tumor xenografts; assay: microPET/CT imaging of PC-3; type: in vivo, male NCr nude mice; settings: PC-3 PSMA− xenograft, 2 h post-injection
# Method in brief: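 PC-3-xenograft male NCr nude mice (tumours 5–10 mm, 1–2 wk after subcutaneous inoculation) anaesthetised with isoflurane. Tail-vein 18F tracer, 3,700–7,400 kBq (100–200 μCi). MicroPET/CT, 10-min scans at 0, 1 and 2 h. List-mode data, 2D OSEM reconstruction.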
# [4] = molecular target: purified PSMA (Homo sapiens, UniProt Q04609); assay: HPLC-based PSMA inhibition IC50 assay; type: biochemical; settings: read-out: IC50, PSMA inhibition; PABGgG 1 μM, 15 min, 37°C, Tris pH 7.4
# Method in brief: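 Purified PSMA diluted in 50 mM Tris pH 7.4 with 1% Triton X-100 to give 15–20% uninhibited conversion. […] Shaken 15 min at 37°C, then quenched with 2% TFA in methanol and buffered with 0.1 M K2HPO4. After centrifugation, supernatant product measured by HPLC; IC50 calculated.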
# Chain of purified PSMA (Q04609 whole entry): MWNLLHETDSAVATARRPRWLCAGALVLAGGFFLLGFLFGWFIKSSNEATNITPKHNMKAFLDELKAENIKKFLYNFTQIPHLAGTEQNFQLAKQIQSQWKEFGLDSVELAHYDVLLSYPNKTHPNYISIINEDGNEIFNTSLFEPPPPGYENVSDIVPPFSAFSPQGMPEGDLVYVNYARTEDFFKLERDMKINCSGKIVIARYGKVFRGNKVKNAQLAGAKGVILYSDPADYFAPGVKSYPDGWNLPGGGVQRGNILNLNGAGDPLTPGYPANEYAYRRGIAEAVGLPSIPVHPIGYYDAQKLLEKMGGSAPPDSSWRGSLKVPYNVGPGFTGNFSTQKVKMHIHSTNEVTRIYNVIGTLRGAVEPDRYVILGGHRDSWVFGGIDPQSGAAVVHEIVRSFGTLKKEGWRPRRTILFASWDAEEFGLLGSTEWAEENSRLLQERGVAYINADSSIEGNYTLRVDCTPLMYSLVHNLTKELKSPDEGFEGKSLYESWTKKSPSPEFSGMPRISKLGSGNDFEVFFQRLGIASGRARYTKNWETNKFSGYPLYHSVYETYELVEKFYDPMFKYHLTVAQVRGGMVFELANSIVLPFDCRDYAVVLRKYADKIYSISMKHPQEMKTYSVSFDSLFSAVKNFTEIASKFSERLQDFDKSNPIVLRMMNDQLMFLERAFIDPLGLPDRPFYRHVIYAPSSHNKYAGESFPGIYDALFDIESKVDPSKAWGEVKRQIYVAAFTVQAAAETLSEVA
Compound,"tumor uptake in PSMA− control ([1]; PC-3 tumor, 2 h post-injection)","kidney uptake ([1]; PSMA− (PC-3) model, 2 h)",PET tumor uptake after blocking [2],PET tumor signal [3],IC50 [4]
"O=C(O)CC[C@H](NP(=O)(O)OC[C@H](NC(=O)CC[C@H](NC(=O)c1ccc([18F])cc1)C(=O)O)C(=O)O)C(=O)O [compound 3, ^18F-S-2-((2-(S-4-(4-Fluorobenzamido)-4-Carboxybutanamido)-S-2-Carboxyethoxy) Hydroxyphosphoryl-Amino)-Pentanedioic Acid]",0.32 ± 0.14 %ID/g,2.83 ± 0.9 %ID/g,substantial decrease in tumor uptake,no detectable tumor signal,
"O=C(O)CC[C@H](NP(=O)(O)OC[C@H](NC(=O)CC[C@H](NC(=O)c1ccc(F)cc1)C(=O)O)C(=O)O)C(=O)O [compound 2, S-2-((2-(S-4-(4-Fluorobenzamido)-4-Carboxybutanamido)-S-2-Carboxyethoxy) Hydroxyphosphorylamino)-Pentanedioic Acid]",,,,,0.68 nM
